In ChEMBL document CHEMBL1121608, “Modification of the 5' position of purine nucleosides. 2. Synthesis and some cardiovascular properties of adenosine-5'-(N-substituted)carboxamides” (J Med Chem, 1980):

How the values were obtained:
[1] = test system: Canis familiaris; test: Total time in minutes elapsed from the initiation of the change until return to the pretest value of blood pressure in coronary sinus of anesthetized dog at intravenous dosage of 10 mg/kg; format: functional, Canis lupus familiaris
[2] = test system: Canis familiaris; test: Total time in minutes elapsed from the initiation of the change until return to the pretest value of heart rate in coronary sinus of anesthetized dog at intravenous dosage of 10 mg/kg; format: functional, Canis lupus familiaris
[3] = test system: Canis familiaris; test: Total time in minutes elapsed from the initiation of the change until return to the pretest value of oxygen partial pressure in coronary sinus of anesthetized dog at intravenous dosage of 10 mg/kg; format: functional, Canis lupus familiaris
Summary of the method: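 Open-chest anesthetized dogs given compound by intravenous injection. Coronary sinus PO2 was monitored, and duration was the total time in minutes from the onset of the change until return to the pretest value.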

[4] = test system: Canis familiaris; test: Tested for the percent increase in aortic blood pressure (BP) in open chest anesthetized dog at intravenous dosage of 10.00 mg/kg; format: functional, Canis lupus familiaris, Artery
Summary of the method: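 Open-chest anesthetized dogs, compound given iv at the stated dose. Aortic blood pressure is reported as the change from the control (pre-dose) value. Other set-up follows the group's earlier cardiovascular protocol.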

[5] = test system: Canis familiaris; test: Tested for percent increase in coronary sinus partial pressure of oxygen (PO2) in open chest anesthetized dog at intravenous dosage of 10.00 mg/kg; format: functional, Canis lupus familiaris
[6] = Lethal dose in mice after intraperitoneal administration; format: toxicity, organism-based; settings: mouse, in vivo, ip
Summary of the method: (§1)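 Male and female mice, three per dose group, were given the compound by the stated route in increments of 0.5 log doses. The LD50 was estimated as an approximate value.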

[7] = Lethal dose in mice after peroral administration; format: toxicity, organism-based; settings: mouse, in vivo, po; summary of the method: as §1
[8] = test system: Canis familiaris; test: Total time in minutes elapsed from the initiation of the change until return to the pretest value of blood pressure in coronary sinus of anesthetized dog at intravenous dosage of 0.01 mg/kg; format: functional, Canis lupus familiaris
[9] = test system: Canis familiaris; test: Total time in minutes elapsed from the initiation of the change until return to the pretest value of heart rate in coronary sinus of anesthetized dog at intravenous dosage of 0.01 mg/kg; format: functional, Canis lupus familiaris
[10] = test system: Canis familiaris; test: Total time in minutes elapsed from the initiation of the change until return to the pretest value of oxygen partial pressure in coronary sinus of anesthetized dog at intravenous dosage of 0.01 mg/kg; format: functional, Canis lupus familiaris
[11] = test system: Canis familiaris; test: Tested for percent increase in coronary sinus partial pressure of oxygen (PO2) in open chest anesthetized dog at intravenous dosage of 0.01 mg/kg; format: functional, Canis lupus familiaris

SMILES | Duration [1] | Duration [2] | Duration [3] | BP [4] | PO2 [5] | LD50 [6] | LD50 [7] | Duration [8] | Duration [9] | Duration [10] | PO2 [11]
CN(C)CCNC(=O)[C@H]1OC(n2cnc3c(N)ncnc32)[C@H](O)[C@@H]1O (some centres not stated) | 15 min | 15 min | 2 min | 5% | 13% | 20 mg/kg | 500 mg/kg | – | – | – | –
CC1(C)OC2[C@@H](C(=O)NC3CC3)O[C@@H](n3cnc4c(N)ncnc43)[C@H]2O1 (some centres not stated) | 1 min | 1 min | 60 min | 26% | 9% | > 300 mg/kg | > 300 mg/kg | – | – | – | –
CCNC(=O)[C@H]1O[C@@H](n2cnc3c(N)ncnc32)[C@H](O)[C@@H]1O [NECA] | – | – | – | – | – | 0.5 mg/kg | 5 mg/kg | 120 min | 345 min | 345 min | 250%
Nc1ncnc2c1ncn2C1O[C@H](C(=O)N2CCOCC2)[C@@H](O)[C@H]1O (some centres not stated) | 0 min | 0 min | 0 min | 0% | 0% | > 300 mg/kg | > 300 mg/kg | – | – | – | –
Cc1cccc(C)c1NC(=O)[C@H]1OC(n2cnc3c(N)ncnc32)[C@H](O)[C@@H]1O (some centres not stated) | 30 min | 5 min | 30 min | 13% | 15% | > 1000 mg/kg | > 1000 mg/kg | – | – | – | –
Nc1ncnc2c1ncn2[C@@H]1O[C@H](C(=O)NC2CC2)[C@@H](O)[C@H]1O | – | – | – | – | – | 2 mg/kg | 5 mg/kg | 150 min | 150 min | 150 min | 136%
COc1ccccc1N1CCN(C(=O)[C@H]2OC(n3cnc4c(N)ncnc43)[C@H](O)[C@@H]2O)CC1 (some centres not stated) | 60 min | 60 min | 15 min | 7% | 107% | > 300 mg/kg | > 300 mg/kg | – | – | – | –
CCOC(=O)CNC(=O)[C@H]1OC(n2cnc3c(N)ncnc32)[C@H](O)[C@@H]1O (some centres not stated) | 30 min | 11 min | 30 min | 6% | 9% | > 300 mg/kg | > 300 mg/kg | – | – | – | –
Nc1ncnc2c1ncn2C1O[C@H](C(=O)N2CCCCC2)[C@@H](O)[C@H]1O (some centres not stated) | 20 min | 30 min | 8 min | 7% | 52% | > 1000 mg/kg | > 1000 mg/kg | – | – | – | –
Nc1ncnc2c1ncn2[C@@H]1O[C@H](C(=O)NC2CCC2)[C@@H](O)[C@H]1O | – | – | – | – | – | 2 mg/kg | 5 mg/kg | 90 min | 48 min | 90 min | 79%
CC(C)NC(=O)[C@H]1OC(n2cnc3c(N)ncnc32)[C@H](O)[C@@H]1O (some centres not stated) | – | – | – | – | – | 5 mg/kg | 5 mg/kg | 70 min | 240 min | 240 min | 43%
Nc1ncnc2c1ncn2C1O[C@H](C(=O)Nc2ccc(F)cc2)[C@@H](O)[C@H]1O (some centres not stated) | 0 min | 0 min | 20 min | 0% | 30% | 500 mg/kg | > 1000 mg/kg | – | – | – | –
CCC(=O)c1ccccc1NC(=O)[C@H]1OC(n2cnc3c(N)ncnc32)[C@H](O)[C@@H]1O (some centres not stated) | 40 min | 40 min | 16 min | 5% | 39% | > 1000 mg/kg | > 1000 mg/kg | – | – | – | –
CCNC(=O)[C@H]1O[C@@H](n2cnc3c(N)ncnc32)[C@H]2OC(C)(C)OC12 (some centres not stated) | 0 min | 16 min | 30 min | 0% | 27% | – | – | – | – | – | –
